Data from ChEMBL document CHEMBL5036319, “Discovery of Novel Benzothiazepinones as Irreversible Covalent Glycogen Synthase Kinase 3β Inhibitors for the Treatment of Acute Promyelocytic Leukemia” (J Med Chem, 2021).
pIC50: −log10 of the molar value. The source made the active and inactive calls. The rule behind the calls is not given here.

Tests used:
[1] = Induction in caspase-mediated apoptosis in human NB-4 cells assessed as viable cells at 25 uM incubated for 24 hrs in presence of Z-VAD-FMK by Annexin V-FITC/propidium iodide staining based flow cytometry analysis (reference value: 96.8%); format: functional; settings: read-out: Activity
[2] = Induction in caspase-mediated apoptosis in human NB-4 cells assessed as late apoptotic cells at 100 uM incubated for 24 hrs in presence of Z-VAD-FMK by Annexin V-FITC/propidium iodide staining based flow cytometry analysis (reference value: 1.15%); format: functional
[3] = Induction in caspase-mediated apoptosis in human NB4-DR1 cells assessed as viable cells at 12.5 uM incubated for 24 hrs in presence of Z-VAD-FMK by Annexin V-FITC/propidium iodide staining based flow cytometry analysis (reference value: 96.4%); format: functional; settings: read-out: Activity
[4] = Induction in caspase-mediated apoptosis in human NB4-DR1 cells assessed as early apoptotic cells at 100 uM incubated for 24 hrs by Annexin V-FITC/propidium iodide staining based flow cytometry analysis (reference value: 1.43%); format: functional
[5] = Induction in caspase-mediated apoptosis in human NB4-DR1 cells assessed as viable cells at 50 uM incubated for 24 hrs by Annexin V-FITC/propidium iodide staining based flow cytometry analysis (reference value: 96.9%); format: functional; settings: read-out: Activity
[6] = Induction in caspase-mediated apoptosis in human NB4-DR1 cells assessed as early apoptosis cells at 12.5 uM incubated for 24 hrs in presence of Z-VAD-FMK by Annexin V-FITC/propidium iodide staining based flow cytometry analysis (reference value: 0.875%); format: functional
[7] = Induction in caspase-mediated apoptosis in human NB-4 cells assessed as necrotic cells at 100 uM incubated for 24 hrs by Annexin V-FITC/Propidium iodide staining based flow cytometry analysis (reference value: 0.352%); format: functional
[8] = Cytotoxicity against HUVEC assessed as cell viability at 0 to 50 uM incubated for 24 hrs by CCK-8 assay relative to control; format: cell-based; settings: human, dose 0-50 µM, read-out: Activity
Method in brief: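 HUVEC and LO2 normal cells were cultured in RPMI-1640 or DMEM with 10% FBS at 37 °C, 5% CO2, and seeded at 3 × 10^4 cells/well. They were exposed for 24 h to graded concentrations. CCK-8 incubation was 3 h at 37 °C, with A450 read and viability expressed versus untreated control. Three independent experiments, mean ± SEM.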

[9] = Induction in caspase-mediated apoptosis in human NB-4 cells assessed as early apoptotic cells at 12.5 uM incubated for 24 hrs by Annexin V-FITC/propidium iodide staining based flow cytometry analysis (reference value: 2.02%); format: functional
[10] = Induction in caspase-mediated apoptosis in human NB-4 cells assessed as early apoptotic cells at 25 uM incubated for 24 hrs by Annexin V-FITC/propidium iodide staining based flow cytometry analysis (reference value: 2.02%); format: functional
[11] = Induction in caspase-mediated apoptosis in human NB4-DR1 cells assessed as early apoptotic cells at 12.5 uM incubated for 24 hrs by Annexin V-FITC/propidium iodide staining based flow cytometry analysis (reference value: 1.43%); format: functional
[12] = Induction in caspase-mediated apoptosis in human NB4-DR1 cells assessed as late apoptotic cells at 100 uM incubated for 24 hrs by Annexin V-FITC/propidium iodide staining based flow cytometry analysis (reference value: 1.47%); format: functional
[13] = Induction in caspase-mediated apoptosis in human NB4-DR1 cells assessed as viable cells at 100 uM incubated for 24 hrs in presence of Z-VAD-FMK by Annexin V-FITC/propidium iodide staining based flow cytometry analysis (reference value: 96.4%); format: functional; settings: read-out: Activity
HL-60 = assay: Cytotoxicity against human HL-60 cells assessed as reduction in cell viability measured after 24 hrs by CCK-8 assay; format: functional, cell-based; settings: HL-60, 24 h
Method in brief: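 Cells were grown in RPMI-1640 or high-glucose DMEM with 10% FBS at 37 °C, 5% CO2, and seeded at 3 × 10^4 cells/well. Exposure was 24 h across serial concentrations (0−1000 μM in the screen). […] Three independent experiments, mean ± SEM.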

[14] = biological target: Glycogen synthase kinase-3 beta (Homo sapiens, UniProt P49841); assay: Binding affinity to recombinant human GSK-3beta assessed as covalent bond formation between compound and enzyme by measuring mass changes by […] analysis
Method in brief: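 Human recombinant GSK-3β (10 μM stock in 50 mM HEPES, 1 mM EDTA, 2 mM EGTA, 15 mM Mg(OAc)2) was incubated with compound in DMSO (1.6 μL of 500 μM into 14.4 μL) at 30 °C with shaking for 30 min. Intact protein was run on C4 LC over a 5–100% acetonitrile/0.1% formic acid gradient into positive-ion Q-TOF MS, and mass shift was read.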

[15] = Induction in caspase-mediated apoptosis in human NB4-DR1 cells assessed as late apoptotic cells at 100 uM incubated for 24 hrs in presence of Z-VAD-FMK by Annexin V-FITC/propidium iodide staining based flow cytometry analysis (reference value: 2.54%); format: functional
[16] = Induction in caspase-mediated apoptosis in human NB4-DR1 cells assessed as late apoptotic cells at 50 uM incubated for 24 hrs by Annexin V-FITC/propidium iodide staining based flow cytometry analysis (reference value: 1.47%); format: functional
[17] = Induction in caspase-mediated apoptosis in human NB4-DR1 cells assessed as viable cells at 25 uM incubated for 24 hrs in presence of Z-VAD-FMK by Annexin V-FITC/propidium iodide staining based flow cytometry analysis (reference value: 96.4%); format: functional; settings: read-out: Activity
[18] = Induction in caspase-mediated apoptosis in human NB4-DR1 cells assessed as late apoptotic cells at 12.5 uM incubated for 24 hrs in presence of Z-VAD-FMK by Annexin V-FITC/propidium iodide staining based flow cytometry analysis (reference value: 2.54%); format: functional
[19] = Induction in caspase-mediated apoptosis in human NB4-DR1 cells assessed as necrotic cells at 50 uM incubated for 24 hrs in presence of Z-VAD-FMK by Annexin V-FITC/propidium iodide staining based flow cytometry analysis (reference value: 0.223%); format: functional
[20] = Induction in caspase-mediated apoptosis in human NB-4 cells assessed as early apoptotic cells at 50 uM incubated for 24 hrs by Annexin V-FITC/propidium iodide staining based flow cytometry analysis (reference value: 2.02%); format: functional
[21] = Induction in caspase-mediated apoptosis in human NB-4 cells assessed as late apoptotic cells at 100 uM incubated for 24 hrs by Annexin V-FITC/propidium iodide staining based flow cytometry analysis (reference value: 1.06%); format: functional
[22] = Induction in caspase-mediated apoptosis in human NB-4 cells assessed as viable cells at 12.5 uM incubated for 24 hrs in presence of Z-VAD-FMK by Annexin V-FITC/propidium iodide staining based flow cytometry analysis (reference value: 96.8%); format: functional; settings: read-out: Activity

Chain of Glycogen synthase kinase-3 beta (P49841 whole entry, looked up): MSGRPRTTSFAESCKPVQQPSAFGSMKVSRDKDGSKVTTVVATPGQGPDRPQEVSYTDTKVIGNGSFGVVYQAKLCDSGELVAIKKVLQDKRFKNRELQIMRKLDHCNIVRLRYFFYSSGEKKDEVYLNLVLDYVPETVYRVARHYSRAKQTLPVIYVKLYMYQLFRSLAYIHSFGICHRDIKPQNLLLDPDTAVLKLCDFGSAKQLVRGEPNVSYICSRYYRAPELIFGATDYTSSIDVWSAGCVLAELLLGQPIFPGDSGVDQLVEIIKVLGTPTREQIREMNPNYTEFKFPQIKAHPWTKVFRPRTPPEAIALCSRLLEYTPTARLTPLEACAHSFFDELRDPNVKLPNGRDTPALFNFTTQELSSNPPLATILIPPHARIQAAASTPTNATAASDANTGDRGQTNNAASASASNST

- Activity [14]: Active
SMILES: C=CC(=O)N1C(=O)CC(c2ccc(F)cc2)Sc2ccccc21 (stereo not drawn)
- viability at 25 µM [1]: 80%
- Activity [2]: 19.6%
- viability at 12.5 µM [3]: 96.1%
- Activity [4]: 4.16%
- viability at 50 µM [5]: 79.7%
- Activity [6]: 0.773%
- Activity [7]: 4.39%
- viability at 24 h, up to 50 µM [8]: > 80%
- Activity [9]: 8.87%
- Activity [10]: 6.44%
- Activity [11]: 1.77%
- Activity [12]: 46.8%
- viability at 100 µM [13]: 82.2%
- pIC50 (HL-60): 4.06
- Activity [15]: 14.2%
- Activity [16]: 16.1%
- viability at 25 µM [17]: 93%
- Activity [18]: 2.74%
- Activity [19]: 0.584%
- Activity [20]: 7.23%
- Activity [21]: 85.5%
- viability at 12.5 µM [22]: 86.4%
